Bioassay records deposited in PubChem by Broad Institute.
Sampled rows, rich in hits. Any-hit rate of the full collection: about 3%.
HSF1 activator = increases HSF-1 driven luciferase reporter signal; actives 1.7% (n = 300,000); activation, % at 9 µM; NIH3T3-HGL HSF-1 luciferase reporter, MG132, 8 h; 100% = twice DMSO control signal;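 active = mean replicate activation of at least 50% with a set share of replicates each reaching 50%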
Glyco luc inh = N-linked glycosylation inhibition; D54 ERlucT glycosylation luciferase reporter, 24 h; percent of 100 nM tunicamycin response; reporter increase, % at 12.5 µM; actives 0.23% (n = 360,000); AID 588692;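 active = mean luciferase reporter signal, scaled so untreated is 0 and the glycosylation-blocking control 100, at or above a set limit in every replicate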;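 also: luciferase carries N-glycosylation sites so blocking glycosylation raises the light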
PfHsp90 yeast 2 = growth inhibition of yeast expressing Plasmodium Hsp90; S. cerevisiae expressing PfHsp90, BacTiter-Glo ATP, 48 h; yeast lacking PDR1 and PDR3 efflux regulators; inhibition, % at 9.4 µM; actives 0.32% (n = 310,000); AID 504621;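 active = every replicate shows inhibition above about 80%, whatever the replicate mean, limit read from the data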
CaV13 ICDI inh = Disruptors of the CACNA1D IQ motif to Ca2+-dependent inactivation inhibitor domain association, primary screening, Förster resonance energy transfer in intact living …. AID 743397. inhibition, % at 12.3 µM. HEK cells, CFP/YFP FRET ICDI-IQ, plate reader, 10 min; percent FRET-ratio fall versus neutral wells. actives 0.098% (n = 340,000);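 active = mean replicate inhibition of at least 30% and at least 1% of replicates passing that level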
PvdQ acylase = blocks Pseudomonas aeruginosa PvdQ acylase activity; inhibition, % at 10 µM; actives 0.063% (n = 340,000); purified PvdQ acylase, fluorescence plate reader; in the data active = inhibition above about 30%, passing the limit was not always enough
T cruzi repl = blocks replication of Trypanosoma cruzi; inhibition, % (no concentration beside the values); T. cruzi beta-gal in NIH3T3, luminescence, 90 h; actives 1.4% (n = 300,000);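 active = mean inhibition across valid replicates above about 55%, limit read from the data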;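 also: signal also drops with host cell toxicity which is not excluded here; higher percent means less beta-gal luminescence so fewer parasites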
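Material: NIH/3T3 host cells with β-galactosidase reporter T. cruzi; Input: 5,000 host fibroblasts per well; Medium: DMEM, 2% fetal bovine serum; Compound: 50 nL DMSO compound solution per well; Schedule: 3 h host attachment, then at least 90 h co-culture; Detection: luminescent β-galactosidase signal after 60 min lysis.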
Large screens that a line does not name were inactive.

C[C@@H]1CN([C@H](C)CO)C(=O)CCCn2nncc2CO[C@H]1CN(C)S(=O)(=O)c1cccc(F)c1	none (no result: HSF1 activator, PfHsp90 yeast 2, PvdQ acylase, T cruzi repl)
CCOc1ccc2nc(NCCNC(=O)Nc3ccccc3)c(C#N)cc2c1	none (no result: PfHsp90 yeast 2)
Oc1cc(Nc2ccccc2)cc2cccnc12	Glyco luc inh 37.6 (no result: HSF1 activator, T cruzi repl)
O=C(Cn1c(-c2ccccc2)c[n+]2ccsc12)c1ccccc1	T cruzi repl 68.8
C#CCN1CC(COc2ccccc2)Oc2cccc(Oc3ccc(C(C)C)cc3)c2S1(=O)=O (stereo not given)	none (no result: HSF1 activator, Glyco luc inh, PfHsp90 yeast 2, PvdQ acylase, T cruzi repl)
C[C@@H]1CN([C@H](C)CO)C(=O)c2cc(C#C[C@@H](C)O)cnc2O[C@H]1CN(C)C(=O)c1ccc(F)cc1	none (no result: HSF1 activator, PfHsp90 yeast 2, PvdQ acylase, T cruzi repl)
Cc1ccccc1-c1ccc2c(c1)[C@@H]1C[C@H](N(C)CC3CCCCC3)[C@H]([C@H](C)O)CN1CC2	none (no result: HSF1 activator, Glyco luc inh, PfHsp90 yeast 2, PvdQ acylase, T cruzi repl)
CC1=C(C(=O)N2CCCCCC2)CC(CC(=O)NCC2CCCCC2)C(=O)N1Cc1ccc(F)cc1 (stereo not given)	none (no result: HSF1 activator, Glyco luc inh, PfHsp90 yeast 2, PvdQ acylase, T cruzi repl)
COc1cccc(N/C(SCc2cccc([N+](=O)[O-])c2)=C(/C#N)C(N)=O)c1	T cruzi repl 67
O=C(C(=O)N1CCC(CNS(=O)(=O)c2ccc(OC(F)(F)F)cc2)CC1)c1cc2ccccc2o1	none (no result: HSF1 activator, Glyco luc inh, PfHsp90 yeast 2, PvdQ acylase, T cruzi repl)
COc1ccc(OCCOC(=O)c2cccs2)cc1	HSF1 activator 63 (no result: PfHsp90 yeast 2)
O=C(NC(=S)Nc1ncc(Br)cc1Br)c1ccccc1	HSF1 activator 76
Cc1ccccc1Cn1cc(S(=O)(=O)c2ccc(C(C)C)cc2)c(=O)c2cc3c(cc21)OCO3	HSF1 activator 78
Cc1nn(-c2ccc([N+](=O)[O-])cc2)c2c1C(c1ccc(OC(F)F)cc1)N1C(=N2)C(=O)Nc2ccccc21 (stereo not given)	T cruzi repl 91
CCOC(=O)c1c(C)n(C)c2ccc(OCC(O)CNCCc3ccccc3)cc12 (stereo not given)	HSF1 activator 77, T cruzi repl 55
COCCN(Cc1cc2ccc(C)c(C)c2nc1Cl)C(=O)N1CCOCC1	HSF1 activator 55.3
COc1ccc(OC)c(Nc2c3ccccc3nc3ccccc23)c1	none
Cc1ccccc1Cn1nc(C)c(NC(=O)C2c3ccccc3Oc3ccccc32)c1C	HSF1 activator 70
CC(=O)Nc1ccc(S(=O)(=O)N2CC3(C)CC2CC(C)(C)C3)cc1 (stereo not given)	none
CCc1ccccc1NC(=O)N1CCCC(CCC(=O)N(C)CCc2ccccn2)C1 (stereo not given)	none
Cc1ccnc(NC(=O)c2ccc([N+](=O)[O-])s2)c1	HSF1 activator 70, T cruzi repl 55 (no result: CaV13 ICDI inh)
CCCCCCCCN1C(=O)[C@H](CC(=O)NCc2cccc3ccccc23)C[C@@]2(C(=O)OC)CC(C)(C)CC=C12	none (no result: HSF1 activator, Glyco luc inh, PfHsp90 yeast 2, PvdQ acylase, T cruzi repl)
CC1C/C(=C/c2ccccn2)C(=O)/C(=C/c2ccccn2)C1 (stereo not given)	HSF1 activator 89.0, T cruzi repl 58.3 (no result: CaV13 ICDI inh)
Cc1ccccc1Nc1cc2ccccc2c(=O)[nH]1	none (no result: CaV13 ICDI inh)
CCOC(=O)c1c(-c2ccccc2)oc2ccc(OCC(O)CNCCN(C)C)cc12 (stereo not given)	T cruzi repl 79
COc1ccc([C@H]2N[C@]3(CCCN(Cc4ccc(C(F)(F)F)cc4)C3=O)[C@H]3C(=O)N(C)C(=O)[C@@H]23)cc1	none (no result: HSF1 activator, PfHsp90 yeast 2, PvdQ acylase, T cruzi repl)
CN(C(=O)c1ccco1)c1nnc(C23CC4CC(CC(C4)C2)C3)s1	none
C=CCN1C(=O)c2n[nH]c(COC)c2C1c1cccc(C(F)(F)F)c1 (stereo not given)	none (no result: HSF1 activator, Glyco luc inh, PfHsp90 yeast 2, PvdQ acylase, T cruzi repl)
N#Cc1c2c(c(Nc3ccc(O)cc3)n3c1nc1ccccc13)CCC2	HSF1 activator 66
COc1ccc2c(c1)OC[C@H]1[C@H]2N2C(=O)c3cc(OC)c(OC)cc3NC(=O)[C@@]2(C)[C@H]1c1ccccc1	Glyco luc inh 47.3 (no result: HSF1 activator, T cruzi repl)
O=c1c(S(=O)(=O)c2ccc(Cl)cc2)cn(Cc2cccc(F)c2)c2ccc(F)cc12	none
C[C@@H](NC(=O)c1ncn2c1c(=O)[nH]c1ccc(Br)cc12)c1ccccc1	Glyco luc inh 33 (no result: HSF1 activator, PfHsp90 yeast 2, PvdQ acylase, T cruzi repl)
Cc1ccc(NC(=O)COC(=O)c2ccc(OC(F)F)cc2)cc1S(=O)(=O)N1CCCCC1	none (no result: HSF1 activator, T cruzi repl)
Cc1cc(C)c(C)c(S(=O)(=O)ON2C(=O)c3ccccc3C2=O)c1C	HSF1 activator 52
CCOC(=O)c1c(NC(=O)CSc2nnc3c(n2)[nH]c2ccc(F)cc23)sc(C(C)=O)c1C	none (no result: HSF1 activator, T cruzi repl)
Cc1sc(NC(=O)Cc2ccc3c(c2)OCO3)nc1-c1ccc2c(c1)CCN2C(=O)c1ccccc1F	T cruzi repl 56
O=C(c1cnn2c(C(F)(F)F)cc(-c3ccccc3)nc12)N1CCCCC1c1cccnc1 (stereo not given)	T cruzi repl 58.6
Cn1c(CCC(=O)OCC(=O)Nc2ccc(Oc3ccccc3)cc2)nc(=O)c2ccccc21	HSF1 activator 55.3 (no result: PfHsp90 yeast 2)
O=C(O)C(Cc1ccccc1)N1C(=O)C2CCCCC2C1=O (stereo not given)	none
COc1cccc(CN(C)CC(=O)Nc2cccc(S(=O)(=O)N(C)c3ccccc3)c2)c1OC	none (no result: HSF1 activator, T cruzi repl)
COc1ccc2c(c1)c(C(=O)N/N=C/c1ccccc1Cl)c(C)n2C	HSF1 activator 56
Cn1c2ccccc2c(=O)c2c(=O)n(Cc3ccco3)c(-c3ccc(Cl)cc3Cl)nc21	T cruzi repl 64 (no result: Glyco luc inh, PfHsp90 yeast 2, CaV13 ICDI inh, PvdQ acylase)
CCC(c1nnnn1C(C)(C)C)N(Cc1cccs1)Cc1cc2cc(C)c(C)cc2n2nnnc12 (stereo not given)	T cruzi repl 55.6 (no result: Glyco luc inh, PfHsp90 yeast 2, CaV13 ICDI inh, PvdQ acylase)
CC(C)c1ccc(CNc2ccc([N+](=O)[O-])cn2)cc1	HSF1 activator 71
COc1cc(NC(=O)C2(C)CCN2C(C)C)cc(OC)c1OC (stereo not given)	none (no result: HSF1 activator, PfHsp90 yeast 2, PvdQ acylase, T cruzi repl)
COc1ccc(S(=O)(=O)N2CCCCC2c2cc(C(=O)NCc3cccnc3)no2)cc1 (stereo not given)	none (no result: HSF1 activator, PfHsp90 yeast 2, PvdQ acylase, T cruzi repl)
COc1ccc(-n2c(SCC(=O)Nc3ccc(C(N)=O)cc3)nc3ccccc3c2=O)cc1OC	HSF1 activator 59.6
COc1ccccc1C(=O)Nc1cc(Cl)ccc1O	HSF1 activator 65 (no result: CaV13 ICDI inh)
CN(C)Cc1nc2ccccc2c(=O)n1Cc1nc(-c2cc3ccccc3o2)cs1	T cruzi repl 65
CC(c1nc2ccccc2c(=O)[nH]1)N1CCN(S(=O)(=O)c2ccc(F)c(Cl)c2)CC1 (stereo not given)	none (no result: HSF1 activator, PfHsp90 yeast 2, PvdQ acylase, T cruzi repl)
CN1CCN(C(=O)c2cc3nc(-c4ccc(F)cc4)cc(C(F)(F)F)n3n2)CC1	none
O=C(NC(=S)Nc1ccc2c(c1)OCCO2)c1ccccc1F	HSF1 activator 86
Cc1cccc(/C=C(\c2nc3ccccc3[nH]2)S(=O)(=O)c2ccccc2)c1	HSF1 activator 344.1
CCOC(=O)c1c(C)c(C(=O)Nc2ccc3c(c2)OCO3)c(C)n1C	HSF1 activator 71 (no result: PfHsp90 yeast 2)
O=C1/C(=C/c2ccccn2)COc2ccccc21	none
COc1ccc(NC(=O)c2ccc(C)o2)c([N+](=O)[O-])c1	none
CCOc1ccc(NC(=O)CC2C(=O)N(C)C(=S)N2Cc2ccco2)cc1 (stereo not given)	none
O=S(=O)(c1ccc(Cl)cc1)c1snnc1-c1ccccc1	HSF1 activator 66, T cruzi repl 60
O=[N+]([O-])c1c(Nc2ccc(O)cc2)cc(Cl)c2nonc12	HSF1 activator 132.4, T cruzi repl 64.1
COc1ccccc1N1CCN(/N=C/c2cccc(Cl)c2)CC1	HSF1 activator 60
COC(=O)C1=C(C)N(CC(C)C)C(=S)NC1c1cccc(Br)c1 (stereo not given)	none (no result: HSF1 activator, Glyco luc inh, PfHsp90 yeast 2, PvdQ acylase, T cruzi repl)
CC(c1ccc(Cl)cc1)N(CCN(C)C)c1ccccn1 (stereo not given)	none (no result: HSF1 activator, Glyco luc inh, PfHsp90 yeast 2, PvdQ acylase, T cruzi repl)
CCC(=O)NC(c1ccco1)c1cc(Cl)c2cccnc2c1O (stereo not given)	T cruzi repl 63
CN(C)CC(CCC(CN(C)C)C(=O)c1ccccc1)C(=O)c1ccccc1 (stereo not given)	T cruzi repl 71 (no result: CaV13 ICDI inh)
O=C(/C=C/c1ccc2c(c1)OCO2)c1ccccn1	HSF1 activator 60
